MrgX1 PAM: positive allosteric modulators of MrgX1, primary screen, HEK293 cells, Fluo-4 calcium flux; Mas-related G-protein coupled receptor member X1 (Homo sapiens), Q96LB2; FDSS; active compounds read high; B-score at 10 µM; 310,000 compounds, 0.63% hits; AID 588675, 2011;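 active = plate-corrected calcium response at least 3 library SD above typical, normal starting fluorescence, not activating the receptor alone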;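 note: compound read alongside a low EC10 to EC30 dose of BAM8-22 agonist; peak minus trough fluorescence over baseline measured at the second addition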
Target sequence (Q96LB2 whole entry, looked up): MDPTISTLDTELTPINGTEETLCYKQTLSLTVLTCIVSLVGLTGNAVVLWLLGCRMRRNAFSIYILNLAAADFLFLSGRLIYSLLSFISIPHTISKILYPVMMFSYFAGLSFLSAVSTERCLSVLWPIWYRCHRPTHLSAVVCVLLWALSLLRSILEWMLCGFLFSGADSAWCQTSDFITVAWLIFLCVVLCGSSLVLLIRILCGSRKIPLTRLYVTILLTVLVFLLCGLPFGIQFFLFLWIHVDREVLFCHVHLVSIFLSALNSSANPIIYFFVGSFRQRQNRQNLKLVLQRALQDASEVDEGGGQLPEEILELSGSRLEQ
RGS4 block: RGS4 inhibitors, primary screen, cell-based, HEK293 M3R inducible RGS4, calcium flux; B-score at 10 µM; 310,000 compounds, 0.45% hits; Fluo-4 calcium flux; active compounds read high; triggered by carbachol at its EC20; AID 463165, 2010; Regulator of G-protein signaling 4 (Homo sapiens), P49798;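 active = B-score, a plate-corrected calcium signal, over three deviations above library mean, with baseline fluorescence within five deviations of library mean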;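 note: RGS4 expression induced by doxycycline in cells with stable M3 receptor; B-score is computed from the integrated fluorescence ratio over baseline after carbachol; higher B-score means a larger calcium signal and so more RGS4 inhibition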
Target sequence (P49798 whole entry, looked up): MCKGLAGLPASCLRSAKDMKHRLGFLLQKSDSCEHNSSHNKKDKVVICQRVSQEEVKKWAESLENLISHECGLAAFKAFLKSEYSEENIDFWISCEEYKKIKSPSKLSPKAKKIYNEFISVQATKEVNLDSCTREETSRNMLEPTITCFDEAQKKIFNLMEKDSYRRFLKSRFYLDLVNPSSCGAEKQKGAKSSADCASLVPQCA
RGS4 act: RGS4 potentiators or activators, primary screen, cell-based, HEK293 M3R inducible RGS4, calcium flux; carbachol calcium flux Fluo4; active compounds read low; B-score at 10 µM; 310,000 compounds, 0.92% hits;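 active = B-score of the integrated calcium signal more than 4 SD below the library mean, with starting fluorescence not abnormally high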;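 note: negative B-score means reduced calcium response which marks RGS4 activation or potentiation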
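Material: M3R-expressing HEK293 line, RGS4 induced by doxycycline | Schedule: Overnight RGS4 induction, 30 min dye load 37 °C, 20 min compound RT | Measured by: Fluo4 fluorescence kinetic imaging of calcium | Read-out: Integrated calcium ratio converted to B score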
MrgX1 agonist: agonists of human MrgX1 receptor, primary screen, HEK293 cells, Fluo-4 calcium flux; Fluo-4 calcium fluorescence, agonist mode; active compounds read high; B-score at 10 µM; 310,000 compounds, 0.44% hits;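 active = calcium response B-score plate-corrected fluorescence ratio at least 3 library SD, with starting fluorescence B-score inside 5 SD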
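Material: MrgX1-expressing HEK293 cells / Dosing: compound as first of three additions / Incubation: overnight seeding, then 1 h dark dye loading / Signal: Fluo-4 NW calcium fluorescence / Evaluation: B-scored fluorescence response ratio / Benchmarks: positive and negative control wells on each plate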
MrgX1 antag: antagonists of human MrgX1 receptor, primary screen, HEK293 cells, Fluo-4 calcium flux; Mas-related G-protein coupled receptor member X1 (Homo sapiens), Q96LB2; 310,000 compounds, 1.3% hits; B-score at 10 µM; BAM8-22 antagonism; active compounds read low; AID 588676, 2011;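 active = calcium-response B-score plate-corrected more than 3 library SD below zero, starting fluorescence within 5 deviations, no agonist response on first addition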;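 note: peak minus trough fluorescence over baseline after final BAM8-22 challenge near maximal dose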
RGS4 block valid: enhanced carbachol calcium response, M3R/RGS4 cells, RGS4 inhibitor project, cell-based, validation screen, HEK293 M3R/RGS4, calcium flux; shares compounds with RGS4 block; carbachol calcium Fluo-4 fluorescence; carbachol added at its EC20; 0 = buffer wells, 100 = carbachol control; calcium response, % at 10 µM; 1,700 compounds, 65% hits; AID 492999, 2010;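 active = duplicate-averaged calcium response above the buffer-only control mean plus 5 SD of those controls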;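 note: integrated fluorescence ratio F max minus min over baseline F0; higher response in RGS4-induced cells means RGS4 inhibition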
M3R Ca ctr: carbachol calcium response in non-induced M3R cells, confirmation, counter-screen for RGS4 inhibitor project, cell-based, HEK293 M3R | shares compounds with RGS4 block | carbachol calcium Fluo-4; submaximal (EC20) carbachol stimulus; buffer wells 0%, carbachol control wells 100% | activity (percent), % at 10 µM | 1,900 compounds, 20% hits | AID 493000, 2010; call rule not given here;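 note: RGS4 induction absent so cells express M3R without RGS4; higher means more calcium signal and flags a non-specific hit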
RGS4 inh ctr2: second RGS4 inhibitor counter-screen in uninduced cells lacking carbachol; shares compounds with RGS4 block; HEK293 M3R/RGS4 non-induced, Fluo-4 calcium, no carbachol; normalised: buffer wells 0%, carbachol wells 100%; calcium response (agonist-mode artifact), % at 10 µM; 1,900 compounds, 22% hits;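 active = duplicate-averaged calcium rise in uninduced cells above buffer wells' mean plus 5 SD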
MrgX1 ag reconf: MrgX1 receptor agonists, duplicate retest, confirmation, HEK293 cells, Fluo-4 calcium flux | shares compounds with MrgX1 agonist | Fluo-4 calcium fluorescence, FDSS | activation, % at 10 µM | 600 compounds, 78% hits | AID 602412, 2012;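 active = calcium signal rise, corrected for plate position, at least 3 library SD high, with starting brightness within 5 such deviations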
HEK293 Ca flux: nonspecific calcium signal in parental HEK293, confirmation, counter-screen for MrgX1 antagonist project, parental HEK293 cells, Fluo-4 calcium flux. AID 624111, 2012. 4,000 compounds, 2% hits. Fluo-4 calcium fluorescence, FDSS. fluorescence ratio F(max-min)/F0 at 10 µM. shares compounds with MrgX1 antag;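 active = duplicate-averaged calcium fluorescence ratio at least three times the standard deviation of buffer wells, a nonspecific response in parental cells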
HEK293 Ca counter: calcium response in parental HEK293 cells, primary screen, counter-screen for MrgX1 allosteric activator project, cell-based, Fluo-4 calcium flux, duplicate | shares compounds with MrgX1 antag | Fluo-4 fluorescence ratio; active compounds read high | fluorescence ratio F(max-min)/F0 at 10 µM | 4,000 compounds, 0.4% hits;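 active = calcium fluorescence ratio, averaged over duplicates, at least 3 SD of the buffer-well ratio, meaning a nonspecific response in receptor-free cells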;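 note: untransfected parental HEK293 lacking MrgX1 used as counterscreen for MrgX1 allosteric activators; fluorescence change taken during the second addition on a kinetic imager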
HEK293 Ca cntr2: calcium response in parental HEK293 cells, primary screen, counter-screen for MrgX1 agonist project, cell-based, Fluo-4 calcium flux, duplicate, agonist mode; shares compounds with MrgX1 antag; Fluo-4 calcium fluorescence (FDSS); active compounds read high; fluorescence ratio F(max-min)/F0 at 10 µM; 4,000 compounds, 8.7% hits; AID 624115, 2012;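 active = calcium fluorescence ratio at least three times the spread of buffer wells, meaning a non-specific response in parental cells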
Large screens that a line does not name were inactive (follow-up assays come after a bar, where shown). This is a sample that favours compounds with a hit; in the whole collection about 3.5% have one here.

C[n+]1c(-c2ccccc2)cc(-c2ccc(Cl)cc2)cc1-c1ccccc1	none
C=Cn1c(P(=S)(N2CCOCC2)N2CCOCC2)cc2c1CCCC2	MrgX1 agonist 66 | MrgX1 ag reconf inactive | HEK293 Ca flux inactive | HEK293 Ca counter inactive | HEK293 Ca cntr2 inactive
CCCCn1c(O)c(/C(C)=N/NC(=O)Nc2ccccc2)c(=O)[nH]c1=O	none
Cc1cc(/C=C2\C(=O)NC(=S)N(C)C2=O)c(C)n1C1CCCCC1	none
Cc1ccccc1-n1c(O)c(/C=C2/C(c3ccccc3)=Nc3ccccc32)c(=O)[nH]c1=O	none
COc1ccc(C(=O)OC2CC[C@@]3(C)C4CCC5[C@]6(O)CC(O)[C@@]7(O)C(CN8CC(C)CCC8[C@@]7(C)O)[C@]6(O)C[C@@]53O[C@]24O)cc1OC (stereo partly drawn)	none
CN1C(=O)C(=Cc2ccc(-c3cccc(Cl)c3)o2)C(=O)N(C)C1=O	RGS4 block 5 | RGS4 block valid 22% | M3R Ca ctr 34% | RGS4 inh ctr2 52%
N[C@@H]1C[C@H]1c1ccccc1	none (no result: RGS4 block, RGS4 act)
O=c1[nH]c(=O)n(-c2ccc(F)cc2)c(O)c1/C=C1\C=Nc2ccccc21	none
Cc1ccc(-c2cc(-c3ccc(C)cc3)[n+](-c3ccccc3)c(-c3ccc(C)cc3)c2)cc1	RGS4 act -11, MrgX1 agonist 77 | MrgX1 ag reconf 351% | HEK293 Ca flux inactive | HEK293 Ca counter inactive | HEK293 Ca cntr2 82
CCCN1C2CCCC1CC(NC(C)=O)C2 (stereo not drawn)	MrgX1 agonist 50 | MrgX1 ag reconf inactive | HEK293 Ca flux inactive | HEK293 Ca counter inactive | HEK293 Ca cntr2 inactive
CCCN1CCc2cc(O)cc3c2[C@H]1Cc1ccc(O)c(O)c1-3	RGS4 block 11, MrgX1 agonist 31 | RGS4 block valid 65% | M3R Ca ctr inactive | RGS4 inh ctr2 inactive | MrgX1 ag reconf inactive | HEK293 Ca flux inactive | HEK293 Ca counter inactive | HEK293 Ca cntr2 inactive
Cc1cccc(NP(=O)(Oc2ccccc2F)Oc2ccccc2F)c1C	RGS4 block 4.9 | RGS4 block valid inactive | M3R Ca ctr inactive | RGS4 inh ctr2 inactive
Cc1cc(C)cc(N2C(=O)NC(=O)/C(=C\C=C\c3ccco3)C2=O)c1	RGS4 block 23 | RGS4 block valid 59% | M3R Ca ctr 80% | RGS4 inh ctr2 36%
CCCCn1c(O)c(/C=N/NC(=O)c2ccncc2)c(=O)[nH]c1=O	none

High-throughput results (PubChem)
